ChEMBL document CHEMBL1138243, “Design of mechanism-based inhibitors of transthyretin amyloidosis: studies with biphenyl ethers and new structural templates” (J Med Chem, 2007)
Values joined by “and” are separate entries in the source; they are usually repeats but may differ in a detail not shown here. Identical values can stand only once.

Legend:
[1] = molecular target: T1, Transthyretin (Homo sapiens, UniProt P02766); experiment: Inhibition of transthyretin amyloidosis assessed as fibril formation pH 4.4 at 100 uM; format: functional
Method in brief: (§1)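 Library screen of acid-mediated TTR fibril formation at pH 4.4 with inhibitor at 100 µM. TTR was at 7.2 µM.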

[2] = molecular target: T1, Transthyretin; experiment: Inhibition of transthyretin fibril formation at pH 4.4 at 100 uM; format: functional; method in brief: as §1

SMILES | percent fibril formation relative to control [1] [%] | inhibition [2]
CCN(CC)CCCN(Cc1ccco1)C(=S)Nc1ccc(OC)cc1 | 107 | 0%
O=C(CSc1nccn1-c1cccc(Cl)c1)Nc1cccc2ccccc12 | 122 | 0%
CC(C)C(=O)NC(c1ccccc1)c1ccc2cccnc2c1O (centres undefined) | 4.6 | 95.4%
O=C(O)C1CSC(c2ccc([N+](=O)[O-])cc2)N1 (centres undefined) | 119 | 0%
FC(F)(F)c1cccc(NC(=S)N(CCCN2CCCCC2)Cc2cccs2)c1 | 86.7 | 13.3%
O=C(O)C1CSC(c2c(F)cccc2Cl)N1 (centres undefined) | 20.3 | 79.7%
O=C(O)C1CSC(c2ccc(Cl)cc2Cl)N1 (centres undefined) | 22.3 | 77.7%
COc1cccc(C(=O)NC(c2ccccc2)c2cc(Cl)c3cccnc3c2O)c1 (centres undefined) | 34.7 | 65.3%
O=C(NC(c1cccc([N+](=O)[O-])c1)c1cc(Cl)c2cccnc2c1O)c1cccnc1 (centres undefined) | 72.8 | 27.2%
CCOC(=O)c1c(N)sc(C(=O)Nc2cc(C)cc(C)c2)c1C | 87.8 | 12.2%
Cn1ncc(/N=C/c2ccccc2O)c1C(=O)N1CCOCC1 | 50 | 50%
O=C(O)C1CSC(c2cccnc2)N1 (centres undefined) | 144 | 0%
O=C(O)c1ccc(Cl)c(N2C(=O)C3C4CCC(C4)C3C2=O)c1 (stereo in doubt; 34) | 104 | 0%
COc1cc(/C=C2\SC(=S)N(c3ccc(O)cc3)C2=O)ccc1O | 230 | 0%
COc1ccccc1NC(=S)N(CCCN1CCCCCC1)Cc1cccs1 | 104 | 0%
Nc1cc(O)nc(SCC(=O)N2CCOCC2)n1 | 112 | 0%
CCCCC1NC(C(=O)O)CS1 (centres undefined) | 128 | 0%
O=C(O)C1CSC(c2ccc(Cl)c(Cl)c2)N1 (centres undefined) | 102 | 0%
CCc1ccccc1NC(=S)N(CCN(C)C)Cc1cccs1 | 108 | 0%

SMILES | percent fibril formation relative to control [1] [%] | inhibition [2]
O=C1CCCC2=C1C(c1cccc(O)c1)NC(=S)N2 (centres undefined) | 106 | 0%
O=C(O)c1cccc(-c2ccc(/C=C3/SC(=S)N(c4cccc(C(F)(F)F)c4)C3=O)o2)c1 | 449 | 0%
COc1ccc(NC(=S)N(CCCN2CCOCC2)Cc2cccnc2)cc1 | 98.6 | 1.4%
O=C(O)c1ccc(Cl)c(N2C(=O)C3C4CCC(C4)C3C2=O)c1 (stereo in doubt; 33) | 62.2 | 37.8%
O=C(NCc1ccco1)c1cc(Sc2cccc(Cl)c2)nc2ccccc12 | 60.7 | 39.3%
Cc1ccn2c(Nc3ccccc3C)c(-c3ccc(O)cc3)nc2c1 | 130 | 0%
O=C1/C(=C\c2ccc(-c3ccc(Cl)cc3)o2)SC(=S)N1c1cccc(Cl)c1 | 107 | 0%
Cc1ccc(C2NC(C(=O)O)CS2)cc1 (centres undefined) | 14.3 | 85.7%
Cc1ccsc1/C=c1\sc2nc(-c3cccs3)nn2c1=O | 77.8 | 22.3%
CCN1C(=O)/C(=C/c2ccc(N(CC)CC)cc2O)SC1=S | 177 | 0%
COc1ccc(C2NC(C(=O)O)CS2)cc1OC (centres undefined) | 129 | 0%
Cc1ccccc1C1=N/C(=C\c2sccc2C)C(=O)O1 | 115 | 0%
CCC(=O)NC(c1ccc2c(c1)OCO2)c1cc(Cl)c2cccnc2c1O (centres undefined) | 41.9 | 58.1%
CCCCN(CC)Cc1c(C)nc2ccc(Cl)cc2c1O | 79.7 | 20.3%
Cc1nc2c(C(=O)NCCC(C)C)cnn2c(O)c1Cc1ccccc1F | -86.7 | 91.7%
CSC1=NSC2=NC(=O)/C(=C\c3ccc[nH]3)C(=N)N12 | 202 | 0%
COc1cc(C2NC(C(=O)O)CS2)ccc1O (centres undefined) | 116 | 0%
O=C(O)CCCCCN1C(=O)/C(=C/c2c[nH]c3ccccc23)SC1=S | 126 | 0%

More lines, now with the values ahead:

percent fibril formation relative to control [1] [%] | inhibition [2] | SMILES
114 | 0% | Cc1nnc2c(Oc3ccc(Cl)cc3)nc3cc(Cl)ccc3n12
– | 3.18% and 0% | Cc1cc(C(=O)Nc2cc(Cl)ccc2O)no1
-2.03 | 102% | O=c1c2ccccc2nc2sc(Nc3ccc(F)cc3F)nn12
89.5 | 10.4% | O=C(Nc1c2c(nn1-c1cccc(Cl)c1)C[S+]([O-])C2)c1ccccc1F (centres undefined)
10.4 | 9.71% | CCc1ccc(Oc2cc(F)nc(N)n2)cc1
164 | 0% | CCOC(=O)c1sc(=S)n(-c2ccc(Br)cc2)c1N
84.5 | 15.6% | COC(=O)c1sc(=S)n(-c2ccc(Cl)c(Cl)c2)c1N
105 | 0% | Cc1nc2c(ccc3ccccc32)c(O)c1CN(C)Cc1ccccc1
39.2 | 60.8% | NC(=O)CSc1ncc(-c2ccc(Cl)cc2)[nH]1
309 | 0% | O=C1/C(=C\c2cccc(O)c2)SC(=S)N1c1ccc(F)cc1
– | 0% | O=C(c1cnc(Nc2ccc(F)cc2)c2ccccc12)n1ccnc1
138 | 0% | Clc1ccc2nc(-c3ccc(Cl)s3)c(NC3CCCCC3)n2c1
96 | 4.06% | Oc1ccc(Nc2nc(-c3ccc(Cl)cc3)nc3ccccc23)cc1
66.9 | 33.1% | Cc1nc2c(ccc3ccccc32)c(O)c1CN1CCCC1
81.8 | 18.2% | Cc1nc2ccc(Cl)cc2c(O)c1CN1CCCC1
– | 0% | CCOc1cccc2c1OC(c1cccc(Cl)c1)N1N=C(c3cccs3)CC21 (centres undefined)
8.2 | 91.8% | O=[N+]([O-])c1ccc(Cl)cc1Sc1nc2ccccc2s1
75.7 | 24.3% | CCCCN(CC)Cc1c(C)nc2c(ccc3ccccc32)c1O
52.4 | 47.6% | Nc1nc(Cl)cc(Oc2ccccc2F)n1
71 | 29.1% | O=c1/c(=C\c2ccccc2Cl)sc2nc3ccccc3n12
131 | 0% | NN1C(=O)/C(=C\c2ccc(Cl)cc2)NC1=S
84 | 16% | Nc1nc(F)cc(Oc2ccc(F)cc2)n1

percent fibril formation relative to control [1] [%] | inhibition [2] | SMILES
54.4 | 45.6% | Nc1nc(F)cc(Oc2ccccc2F)n1
135 | 0% | Oc1ccc(-c2nc3ncccn3c2Nc2ccc(Cl)cc2)cc1
286 | 0% | O=C1NC(=S)S/C1=C\c1ccc(-c2cc(Cl)ccc2Cl)o1
156 | 0% | O=C(c1cc(-c2ccc(Cl)s2)nc2ccccc12)N1CCOCC1
46.9 | 53.1% | Cc1nc2c(C(=O)NCc3ccc(F)cc3)cnn2c(O)c1Cc1ccccc1F
19.2 | 80.8% | Oc1ccc(-c2n[nH]c(=S)o2)cc1
125 | 0% | Cc1ccc(/C=c2/sc3nc4ccccc4n3c2=O)cc1
306 | 0% | Cc1ccccc1Nc1c(-c2ccc(Cl)s2)nc2ccc(Cl)cn12
138 | 0% | O=C1OC(c2ccc(Cl)cc2Cl)=N/C1=C/c1ccc(Cl)c(Cl)c1
155 | 0% | Cn1c(=O)c2c(nc(Oc3ccc(-n4cnnn4)cc3)n2C)n(C)c1=O
72.7 | 27.3% | CSC1=NSC2=NC(=O)/C(=C\c3ccc(O)cc3)C(=N)N12
146 | 0% | CCOC(=O)c1sc(=S)n(-c2cccc3ccccc23)c1N
340 | 0% | O=C1/C(=C\c2ccco2)SC(=S)N1c1cccc(F)c1
113 | 0% | Cc1ccc2nc(-c3ccc(Cl)s3)c(Nc3ccc(Cl)cc3)n2c1
20.3 | 79.7% | O=C1CSC(c2ccc(Cl)cc2Cl)N1c1ccc(Cl)cc1 (centres undefined)
104 | 0% | O=C(Nc1c2c(nn1-c1ccc(F)cc1)C[S+]([O-])C2)c1ccccc1F (centres undefined)
368 | 0% | Cc1ccc2nc(NC(=O)c3ccccc3O)sc2c1
294 | 0% | O=C1OC(/C=C/c2ccc(Cl)cc2Cl)=NC/1=C\c1cccs1
162 | 0% | Cc1ccn2c(Nc3ccc(F)cc3)c(-c3ccccn3)nc2c1
136 | 0% | O=C1OC(c2ccc(Cl)cc2Cl)=N/C1=C\c1cccs1
117 | 0% | O=c1c2sccc2n(Cc2ccc(F)cc2Cl)c(=O)n1-c1cc(F)ccc1F
0 | 100% | Clc1ccccc1C1CC(c2cccs2)Nc2nnnn21 (centres undefined)
